S1P4 antag: antagonists of human S1P4 receptor. O95977. S1P4-expressing cells, antagonist mode, reporter read-out. inhibition, % at 4.98 µM. 0.26% of 220,000 active. AID 1510; in the data active = inhibition above about 29%
S1P4 agonist: agonists of human S1P4 receptor; S1P4-expressing cell line, agonist reporter assay; 0.35% of 220,000 active; AID 1509; activation, % at 4.98 µM; in the data active = activation above about 11%
Mdm2 ligase inh: inhibitors of human Mdm2 E3 ubiquitin ligase; cell-based MDM2 ubiquitination luciferase reporter, 2 h; 0 = plate control, 100 = twice control, blank-subtracted; signal enhancement, % at 5 µM; 0.11% of 210,000 active;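 active = signal enhancement of 30% or more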;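 also: luminescence tracks abundance of the self-degrading MDM2-luciferase fusion protein; higher signal means inhibition of MDM2 E3 ligase activity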
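Assay system: stable mammalian line carrying autodegrading MDM2–luciferase fusion reporter; Input: 2000 cells in each well; Compound dosing: single-point 5 µM; Schedule: 2 h compound exposure at 37 °C; Signal: SteadyLite luciferase luminescence after 15 min room-temperature reagent incubation; Evaluation: % luminescence enhancement versus blank-corrected plate control mean; Benchmarks: plate controls and plate blanks.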
S1P3 antag: antagonists of human S1P3 receptor; Q99500; CHO S1P3 NFAT-BLA reporter, FRET fluorescence, antagonist mode; inhibition, % at 4.98 µM; 0.27% of 170,000 active; AID 485;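 active = inhibition above the plate cutoff, the mean inhibition of test wells on that plate plus 3 SD, cut at about 28% in these data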;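 also: cells challenged with S1P at its EC80 of 0.8 µM; blue over green emission ratio from cleaved BLA substrate after 4 h stimulation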
Lmaj promast: reduces viability of Leishmania major promastigotes | resazurin fluorescence viability | inhibition, % at 10 µM | 9% of 200,000 active | AID 1063; in the data active = inhibition above about 50%;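 also: promastigotes grown with compound for 44 hours at 28 °C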
S1P4 antag conf: confirmation of human S1P4 receptor antagonists | 71% of 520 active | AID 1524 | S1P4-expressing cell line, antagonist mode, reporter read-out | inhibition, % at 4.98 µM | shares compounds with S1P4 antag; in the data active = inhibition above about 30%
S1P1 antag: human S1P1 antagonism as S1P4 antagonist counter-screen | shares compounds with S1P4 antag | cell-based S1P1 antagonist counterscreen, inhibition | inhibition, % at 4.98 µM | 37% of 520 active | AID 1564; in the data active = inhibition above about 40%;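 also: receptor stimulated with S1P near its EC80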
Target sequence (P21453 whole entry, looked up): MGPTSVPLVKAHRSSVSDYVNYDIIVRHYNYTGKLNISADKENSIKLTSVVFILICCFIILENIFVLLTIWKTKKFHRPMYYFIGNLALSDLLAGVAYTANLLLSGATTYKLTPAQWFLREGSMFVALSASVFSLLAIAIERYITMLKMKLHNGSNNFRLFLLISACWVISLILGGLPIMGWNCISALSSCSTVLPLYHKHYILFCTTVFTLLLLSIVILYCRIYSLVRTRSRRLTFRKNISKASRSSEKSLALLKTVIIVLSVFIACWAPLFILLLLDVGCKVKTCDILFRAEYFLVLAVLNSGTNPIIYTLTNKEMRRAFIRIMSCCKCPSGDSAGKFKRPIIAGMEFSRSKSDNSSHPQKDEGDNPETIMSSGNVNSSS
Of the large screens only hits and unclear results are named; the others gave an inactive call (follow-up assays come after a bar, where shown). This is one part of a sample in which hits are shown more often than they occur.

COc1cc(C(=O)NCCN2C(=O)S/C(=C\c3ccc(F)cc3)C2=O)ccc1OCC(=O)N1CCOCC1	none (no result: Lmaj promast)
CCCCC(=O)Nc1cccc(-c2nn3c(C)nnc3s2)c1	none
C/C(=N\NC(=O)c1c(-c2ccccc2Cl)noc1C)c1cccc(NC(=O)C(C)C)c1	none
CCNc1nc(NC(C)(C)C)nc(N2CCCCC2)n1	S1P4 antag 44, Lmaj promast 95 | S1P4 antag conf 92 | S1P1 antag inactive
Cc1ccc(CCNC(=O)CN(C)S(=O)(=O)c2ccc3c(c2)n(C)c(=O)c(=O)n3C)cc1	none (no result: Lmaj promast)
CS(=O)(=O)c1ncc(Cl)c(C(=O)Nc2ccc3ccccc3c2)n1	S1P4 antag 41 | S1P4 antag conf 119 | S1P1 antag 54
Clc1cccc(Cl)c1COn1nnc2ccccc21	none (no result: S1P3 antag)
COC(=O)c1cccc(NS(=O)(=O)c2ccc(OC)c(OC)c2)c1C	none (no result: S1P3 antag)
Cc1nn(C)c(C)c1N1C(=O)c2cccc3c(Br)ccc(c23)C1=O	S1P4 antag 44 (no result: S1P3 antag) | S1P4 antag conf 89 | S1P1 antag 85
COc1ccc([N+](=O)[O-])c(S(=O)(=O)c2ccccc2)n1	S1P4 antag 88 (no result: Lmaj promast) | S1P4 antag conf 119 | S1P1 antag 79
COc1ccc(Cl)c(NCCC(=O)O)c1	none
COc1ccc(C(CC(=O)O)NC(=O)c2ccccc2[N+](=O)[O-])cc1 (configuration not stated)	none
COc1ccc([N+](=O)[O-])c(S(=O)(=O)c2ccc(Cl)cc2)n1	S1P4 antag 93 (no result: Lmaj promast) | S1P4 antag conf 117 | S1P1 antag 104
O=C(Nc1ccc(S(=O)(=O)N2CCOCC2)cc1)c1ccc([N+](=O)[O-])o1	S1P4 antag 68 (no result: Lmaj promast) | S1P4 antag conf 85 | S1P1 antag inactive
Nc1cccc2c1C(=O)N(C(=O)c1cccc(S(=O)(=O)N3CCCC3)c1)C2=O	S1P4 antag 31 (no result: S1P3 antag) | S1P4 antag conf inactive | S1P1 antag inactive
CCOC(=O)COc1ccc(C(=O)NC2CCCCC2)cc1	none
CCN1CCN(c2ccc(NC(=O)c3ccc([N+](=O)[O-])o3)cc2Cl)CC1	S1P4 antag 86, Lmaj promast 101 | S1P4 antag conf 75 | S1P1 antag 67
CCCCOc1ccc(Nc2cc(Cl)ccc2C(=O)O)cn1	none (no result: Lmaj promast)
Cc1ccc(N/C(N)=N/c2nc(C)cc(N3CCCCC3)n2)c(C)c1	S1P4 antag 45, Lmaj promast 100 | S1P4 antag conf 45 | S1P1 antag inactive
CC(/C=C(\NC(=O)c1ccccc1)C(=O)N=Nc1c(O)[nH]c2ccc(C)cc12)=C\c1ccccc1	S1P4 antag 35 (no result: S1P3 antag) | S1P4 antag conf inactive | S1P1 antag inactive
COc1ccc(-c2nnc(SCC(=O)NCc3ccco3)n2C)cc1	none
CC(=O)NC1(c2ccccc2)CCN(c2cc(C)nc(-c3ccccc3)n2)CC1	none
O=C(Nc1ccccc1C(=O)O)/C(=C/c1ccc([N+](=O)[O-])cc1)NC(=O)c1ccc(Br)o1	none
Cc1c(C(=O)NCCSCc2ccccc2Cl)cccc1[N+](=O)[O-]	none (no result: S1P3 antag)
Cc1[nH]c2ccccc2c1NC(=O)CN1CCN(c2cccc(C(F)(F)F)c2)CC1	none
CC(C)(C)c1ccc(OCc2ccc(C(=O)N/N=C/c3ccc(O)c(O)c3)cc2)cc1	S1P4 antag 33, Lmaj promast 100 | S1P4 antag conf 63 | S1P1 antag inactive
N#C/C(=C\c1cccc(O)c1)c1nc2ccccc2o1	S1P4 antag 32 (no result: Lmaj promast) | S1P4 antag conf inactive | S1P1 antag inactive
CCCNC(=O)COC(=O)CCC(=O)c1ccc(F)cc1	none (no result: S1P3 antag)
Cc1cc(C)c(N2CCN(S(=O)(=O)N3CCCCCC3)CC2)c(C)c1	none
CCC(=O)N1CCN(c2ccc(NC(=O)c3ccc([N+](=O)[O-])o3)cc2Cl)CC1	S1P4 antag 56, Lmaj promast 101 | S1P4 antag conf 113 | S1P1 antag 44
O=C1NC(=S)N/C1=C\c1cccnc1	none (no result: Lmaj promast)
CCOC(=O)Cc1csc(NC(=O)COc2ccc(N(C)S(=O)(=O)c3cccs3)cc2)n1	none (no result: S1P3 antag)
O=C(/C=C/c1c(F)cccc1Cl)c1ccc(O)cc1	S1P4 antag 42 (no result: Lmaj promast) | S1P4 antag conf 62 | S1P1 antag inactive
CC1C[N+](=C2C=C(N3CCOCC3)CC(C)(C)C2)CC(C)O1 (configuration not stated)	none (no result: Mdm2 ligase inh, Lmaj promast)
COC(=O)CNC(c1ccccc1)c1cc(Br)ccc1NC(=O)CNC(=O)OCc1ccccc1 (configuration not stated)	none
Oc1[nH]c2ccc(Br)cc2c1N=NC(=S)N1CCOCC1	S1P4 antag 33 (no result: Lmaj promast) | S1P4 antag conf 102 | S1P1 antag 58
COc1ccc(N2C(=O)CC(N3CCN(S(=O)(=O)c4ccc(Cl)cc4)CC3)C2=O)cc1 (configuration not stated)	S1P4 antag 30 | S1P4 antag conf inactive | S1P1 antag inactive
O=C(Nc1cccc(NC(=O)c2cccs2)c1)c1ccc([N+](=O)[O-])o1	S1P4 antag 56 (no result: Mdm2 ligase inh, Lmaj promast) | S1P4 antag conf 66 | S1P1 antag 62
O=C(c1ccccc1Oc1ccc(C(F)(F)F)cc1[N+](=O)[O-])N1CCOCC1	none
Cc1ccc(NC(=O)Cc2ccc(F)cc2)cc1	none (no result: S1P3 antag)
Cc1noc(/C=C/c2nn(C)cc2Cl)c1[N+](=O)[O-]	S1P4 antag 34 (no result: Lmaj promast) | S1P4 antag conf 59 | S1P1 antag inactive
CC(Nc1ccc(F)cc1F)C(=O)NC(=O)NC1CCCCC1 (configuration not stated)	S1P4 antag 30 | S1P4 antag conf inactive | S1P1 antag inactive
Cc1ccc(NC(=O)CS(=O)CC(=O)Nc2ccc(N3CCOCC3)cc2)cc1Cl (configuration not stated)	S1P4 antag 30 | S1P4 antag conf inactive | S1P1 antag inactive
C=CCOC(=O)C1=C(C)N=C2SCCC(=O)N2C1c1ccc(OC(=O)c2ccco2)cc1 (configuration not stated)	S1P4 antag 38 (no result: S1P3 antag) | S1P4 antag conf 59 | S1P1 antag 52
O=C(CC1C(=O)NCCN1CC(c1ccccc1)c1ccccc1)NC1CC1 (configuration not stated)	none
CN(C(=O)COC(=O)c1nc(Cl)c(Cl)c(Cl)c1Cl)C1CCS(=O)(=O)C1 (configuration not stated)	S1P4 antag 40 | S1P4 antag conf 74 | S1P1 antag inactive
Cn1c(C(=O)c2ccccc2[N+](=O)[O-])nc2ccccc21	none
CCOC(=O)c1c(NC(=O)c2ccco2)sc2c1CCCC2	none
COCCn1c(N)c(Sc2ccccc2[N+](=O)[O-])c(=O)[nH]c1=O	none (no result: Lmaj promast)
Cc1ccccc1NC(=O)N1CCc2ccccc2C1	S1P4 antag 32 | S1P4 antag conf 80 | S1P1 antag inactive
COCCNc1ccc(-c2nn(C)c(=O)c3ccccc23)cc1[N+](=O)[O-]	none (no result: Mdm2 ligase inh, Lmaj promast)
COc1cnc(-c2ccccn2)[nH]c1=O	none
COC(=O)N/N=C\C=C\c1ccc2c(c1)OCO2	S1P4 antag 55 (no result: S1P3 antag) | S1P4 antag conf inactive | S1P1 antag inactive
CCOC(=O)C1(Cc2ccccc2)CCN(Cc2cn(CC(=O)OC)c3ccccc23)CC1	S1P4 antag 30 | S1P4 antag conf inactive | S1P1 antag inactive
Cc1cccc(NC(=O)C2CCCN(C(=O)NC3CCCCC3)C2)c1C (configuration not stated)	S1P4 antag 36 | S1P4 antag conf inactive | S1P1 antag inactive

Screening data (PubChem)
